Measurements pooled from the literature.
Each line is one published result; the experiments were not run side by side. Values after ≈ are worked out from the molar mass of the structure shown.
Organism: Escherichia coli
Read-out: microbial growth

SMILES | method | cells | strain | time | MIC [µg/mL]
COC(=O)c1cc(-c2cccc(NC(=O)Nc3cc(OC)ccc3OC)c2)on1 | broth dilution |  | ATCC25922 |  | > 64
COc1cc(O)c2c(c1)/C=C/C[C@H](O)[C@H](O)C(=O)/C=C/C[C@H](C)OC2=O |  |  |  |  | > 500
CO[C@H]1/C=C/O[C@@]2(C)Oc3c(C)c(O)c4c(O)c(c(/C=N/N5CCN(C)CC5)c(O)c4c3C2=O)NC(=O)/C(C)=C\C=C\[C@H](C)[C@H](O)[C@@H](C)[C@@H](O)[C@@H](C)[C@H](OC(C)=O)[C@@H]1C | broth dilution |  | ATCCBAA2469 |  | > 64
Fc1c(F)c(F)c(-c2c(F)c(F)c(F)c(F)c2F)c(F)c1F |  |  | ATCC25922 |  | > 250
CC1(C)S[C@@H]2[C@H](NC(=O)[C@H](N)c3ccccc3)C(=O)N2[C@H]1C(=O)O | broth dilution |  | ATCCBAA2469 |  | > 64
CCCCCCC#Cc1cncc(-c2nnc(SCc3cc([N+](=O)[O-])cc([N+](=O)[O-])c3)n2C)c1 |  |  |  |  | ≥ 20
CC1CCN(CCCN2/C(=C/c3cc[n+](C)c4ccccc34)Sc3ccccc32)CC1.[I-] | broth dilution |  | ATCCBAA2469 |  | 0.5
COC(=O)c1cc(-c2cccc(NC(=O)Nc3ccccc3F)c2)on1 | broth dilution |  | ATCC25922 |  | > 64
CN[C@@H]1[C@H](O)[C@H](NC)[C@H]2O[C@@]3(O)C(=O)C[C@@H](C)O[C@H]3O[C@@H]2[C@H]1O | broth dilution | K12 | K12 |  | 25 (≈ 75.2 µM)
C[C@H](CCC(=O)NCCCNCCCCNCCCN)[C@H]1CC[C@H]2[C@@H]3CC=C4C[C@@H](O)CC[C@]4(C)[C@H]3CC[C@]12C | broth dilution |  | MG1655 | 20 h | 64 (≈ 115 µM)
COC(=O)c1cc(-c2cccc(NC(=O)Nc3cccc(Cl)c3)c2)on1 | broth dilution |  | ATCC25922 |  | > 64
C[n+]1c(/C=C/c2c[nH]c3ccccc23)cc(/C=C2\Sc3ccccc3N2CCCN2CCCC2)c2ccccc21.[I-] | broth dilution |  | ATCCBAA2469 |  | 4
COC(=O)c1cc(-c2ccc(OC)c(NC(=O)Nc3ccc(Cl)c(Cl)c3)c2)on1 | broth dilution |  | ATCC25922 |  | > 64
CC1(C)S[C@@H]2[C@H](NC(=O)[C@H](N)c3ccccc3)C(=O)N2[C@H]1C(=O)O | broth dilution | MDR |  | 16 h | 32 (≈ 91.6 µM)
COC(=O)c1cc(-c2cccc(NC(=S)Nc3cccc(Cl)c3)c2)on1 | broth dilution |  | ATCC25922 |  | > 64
C[C@H]1COCCN1c1nc(NCc2cccnc2C(F)(F)F)c2cccnc2n1 | broth dilution |  | 25922 |  | 128 (≈ 317 µM)
COC(=O)c1cc(-c2cccc(NC(=O)Nc3c(C)cccc3C)c2)on1 | broth dilution |  | ATCC25922 |  | > 64
C[n+]1ccc(/C=C2\Sc3ccccc3N2CCCN2CCCCC2)c2ccccc21.[I-] | broth dilution |  | ATCCBAA2469 |  | 4
